Experimental data: paper PMC8942385 (Medicinal chemistry research : an international journal for …, 2021)
“Also recorded” adds a separate entry of the source. Where two headings read alike, the source gives them in different places.

Legend:
D3R = D3R (Homo sapiens, UniProt P35462); assay: PDSP radioligand binding, D3; conditions: for Ki: Binding affinity constant Ki, D3, [3H]N-Methylspiperone
Method in brief: (§1)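 Radioligand competition binding run by NIMH-PDSP. Radioligands: [3H]8-OH-DPAT (5-HT1AR), [3H]Ketanserin (5-HT2AR), [3H]LSD (5-HT2BR), [3H]SCH23390 (D1R, D5R), [3H]N-Methylspiperone (D2R, D3R, D4R). […] Ki given as mean ± SEM of at least 3 independent assays, each in triplicate.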

D4R = biological target: T1, D4R (Homo sapiens, UniProt P21917); assay: PDSP radioligand binding, D4
T1 sequence (P21917 1-419): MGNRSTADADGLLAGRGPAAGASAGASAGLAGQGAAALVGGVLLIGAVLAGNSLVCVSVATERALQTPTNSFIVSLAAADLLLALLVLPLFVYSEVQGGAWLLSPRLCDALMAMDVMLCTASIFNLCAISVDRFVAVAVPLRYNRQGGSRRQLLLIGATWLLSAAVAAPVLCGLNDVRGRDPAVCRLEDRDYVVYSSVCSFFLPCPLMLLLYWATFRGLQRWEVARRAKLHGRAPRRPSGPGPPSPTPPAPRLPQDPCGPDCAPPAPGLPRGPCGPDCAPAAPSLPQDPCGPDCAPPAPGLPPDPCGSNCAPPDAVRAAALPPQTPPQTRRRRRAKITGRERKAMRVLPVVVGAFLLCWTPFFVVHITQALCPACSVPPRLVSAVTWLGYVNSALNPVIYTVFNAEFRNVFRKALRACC
Method in brief: as §1

h5-HT7A [1] = biological target: T2, h5-HT7A (Homo sapiens, UniProt P34969); assay: HEK-5-HT7A / cAMP functional assay; format: cell-based; conditions: agonist mode
D5R = D5R (Homo sapiens, UniProt P21918); assay: PDSP radioligand binding, D5; conditions: for inhibition at 10 µM: read-out: Binding, D5: inhibition threshold class
Method in brief: as §1

DAT = DAT (Homo sapiens, UniProt Q01959); assay: PDSP radioligand binding, DAT; conditions: for Binding, DAT: inhibition threshold class: [3H]WIN35428, 10 μM concentration
D1R = D1R (Homo sapiens, UniProt P21728); assay: PDSP radioligand binding, D1; conditions: for inhibition at 10 µM: read-out: Binding, D1: inhibition threshold class
Method in brief: as §1

SERT [2] = biological target: T3, SERT (Homo sapiens, UniProt P31645); assay: PDSP radioligand binding, SERT; conditions: for Binding, SERT: inhibition threshold class: [3H]Citalopram, 10 μM concentration
5-HT1AR [3] = biological target: T4, 5-HT1AR (Homo sapiens, UniProt P08908); assay: PDSP radioligand binding, 5-HT1AR; conditions: [3H]8-OH-DPAT
T4 sequence (P08908 1-422): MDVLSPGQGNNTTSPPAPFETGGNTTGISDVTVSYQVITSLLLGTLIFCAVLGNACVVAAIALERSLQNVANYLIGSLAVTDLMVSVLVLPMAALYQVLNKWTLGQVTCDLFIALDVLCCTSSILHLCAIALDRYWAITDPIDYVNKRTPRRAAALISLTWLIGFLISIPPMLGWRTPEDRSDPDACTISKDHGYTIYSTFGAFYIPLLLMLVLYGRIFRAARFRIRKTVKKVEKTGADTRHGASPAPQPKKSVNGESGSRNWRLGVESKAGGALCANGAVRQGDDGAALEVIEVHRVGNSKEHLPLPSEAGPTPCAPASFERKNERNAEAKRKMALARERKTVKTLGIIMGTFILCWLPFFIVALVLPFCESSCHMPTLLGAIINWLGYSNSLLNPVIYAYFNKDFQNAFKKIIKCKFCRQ
Method in brief: as §1

5-HT2BR = 5-HT2BR (Homo sapiens, UniProt P41595); assay: PDSP radioligand binding, 5-HT2BR; conditions: [3H]LSD
Method in brief: as §1

5-HT7R [4] = biological target: T5, 5-HT7R (Homo sapiens, UniProt P34969); assay: PDSP radioligand binding, 5-HT7R
[5] = Configurational stability of separated enantiomers; format: physicochemical; conditions: after chiral HPLC separation
5-HT2AR = 5-HT2AR (Homo sapiens, UniProt P28223); assay: PDSP radioligand binding, 5-HT2AR; conditions: [3H]Ketanserin
Method in brief: as §1

D2R = D2R (Homo sapiens, UniProt P14416); assay: PDSP radioligand binding, D2
Method in brief: as §1

5-HT2CR = biological target: T6, 5-HT2CR (Homo sapiens, UniProt P28335); assay: PDSP radioligand binding, 5-HT2CR
T6 sequence (P28335 33-458): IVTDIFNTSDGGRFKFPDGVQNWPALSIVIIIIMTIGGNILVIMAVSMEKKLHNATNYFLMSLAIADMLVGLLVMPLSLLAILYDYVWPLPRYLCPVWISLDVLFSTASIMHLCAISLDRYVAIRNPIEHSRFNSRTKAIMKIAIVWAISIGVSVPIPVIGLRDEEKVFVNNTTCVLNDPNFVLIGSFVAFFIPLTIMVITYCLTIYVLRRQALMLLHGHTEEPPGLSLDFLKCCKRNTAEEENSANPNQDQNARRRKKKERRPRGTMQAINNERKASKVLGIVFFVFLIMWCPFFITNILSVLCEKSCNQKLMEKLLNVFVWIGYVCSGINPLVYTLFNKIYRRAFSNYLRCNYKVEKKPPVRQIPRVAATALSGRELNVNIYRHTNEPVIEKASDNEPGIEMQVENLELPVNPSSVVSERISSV

NET = NET (Homo sapiens, UniProt P23975); assay: PDSP radioligand binding, NET; conditions: for Binding, NET: inhibition threshold class: [3H]Nisoxetine, 10 μM concentration
5-HT7R [6] = biological target: T5, 5-HT7R; assay: GPCR Tango assay, β-arrestin recruitment; format: cell-based
5-HT7R [7] = biological target: T5, 5-HT7R; conditions: read-out: Binding affinity constant Ki, 5-HT7R; Table 1; cited from earlier work
5-HT1AR [8] = biological target: T4, 5-HT1AR; conditions: read-out: Binding affinity constant Ki, 5-HT1AR; cited from earlier work
SERT [9] = biological target: T3, SERT; conditions: 10 μM concentration; cited from earlier work
h5-HT7A [10] = biological target: T2, h5-HT7A; conditions: cited from earlier work
5-HT7R [11] = biological target: T5, 5-HT7R; conditions: cited from earlier work
[12] = [3H]SCH23390, 10 μM concentration
[13] = mean ± SEM, min 3 assays in triplicate
[14] = Binding affinity constant Ki, 5-HT1AR

Sequence of 5-HT2BR (P41595 whole entry): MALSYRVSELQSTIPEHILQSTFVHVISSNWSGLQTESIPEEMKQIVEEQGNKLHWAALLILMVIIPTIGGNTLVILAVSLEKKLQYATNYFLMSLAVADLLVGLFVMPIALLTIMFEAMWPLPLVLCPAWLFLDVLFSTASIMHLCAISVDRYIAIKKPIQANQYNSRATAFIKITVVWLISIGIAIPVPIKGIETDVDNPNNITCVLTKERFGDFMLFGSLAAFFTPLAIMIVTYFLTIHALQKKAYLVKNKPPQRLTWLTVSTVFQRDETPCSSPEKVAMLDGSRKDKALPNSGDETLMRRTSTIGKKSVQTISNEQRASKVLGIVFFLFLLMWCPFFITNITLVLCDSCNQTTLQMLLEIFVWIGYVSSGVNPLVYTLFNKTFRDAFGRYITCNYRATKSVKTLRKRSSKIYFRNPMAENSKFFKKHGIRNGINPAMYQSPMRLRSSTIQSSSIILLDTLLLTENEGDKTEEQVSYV
Sequence of 5-HT2AR (P28223 whole entry): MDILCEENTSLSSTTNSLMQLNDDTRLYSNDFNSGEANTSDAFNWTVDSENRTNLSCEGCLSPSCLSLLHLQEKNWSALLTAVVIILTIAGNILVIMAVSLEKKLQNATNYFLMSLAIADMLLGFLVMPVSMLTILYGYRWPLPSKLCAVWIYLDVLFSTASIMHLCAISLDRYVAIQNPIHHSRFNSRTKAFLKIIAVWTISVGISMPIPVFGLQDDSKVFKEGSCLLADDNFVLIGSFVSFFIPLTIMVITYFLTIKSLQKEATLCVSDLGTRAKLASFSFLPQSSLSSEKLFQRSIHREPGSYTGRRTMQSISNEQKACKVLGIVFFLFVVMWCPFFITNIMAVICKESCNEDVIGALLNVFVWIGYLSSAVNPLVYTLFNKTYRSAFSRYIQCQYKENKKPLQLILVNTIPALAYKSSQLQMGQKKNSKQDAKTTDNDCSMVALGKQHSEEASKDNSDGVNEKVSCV
T3 sequence (P31645 whole entry, species assumed): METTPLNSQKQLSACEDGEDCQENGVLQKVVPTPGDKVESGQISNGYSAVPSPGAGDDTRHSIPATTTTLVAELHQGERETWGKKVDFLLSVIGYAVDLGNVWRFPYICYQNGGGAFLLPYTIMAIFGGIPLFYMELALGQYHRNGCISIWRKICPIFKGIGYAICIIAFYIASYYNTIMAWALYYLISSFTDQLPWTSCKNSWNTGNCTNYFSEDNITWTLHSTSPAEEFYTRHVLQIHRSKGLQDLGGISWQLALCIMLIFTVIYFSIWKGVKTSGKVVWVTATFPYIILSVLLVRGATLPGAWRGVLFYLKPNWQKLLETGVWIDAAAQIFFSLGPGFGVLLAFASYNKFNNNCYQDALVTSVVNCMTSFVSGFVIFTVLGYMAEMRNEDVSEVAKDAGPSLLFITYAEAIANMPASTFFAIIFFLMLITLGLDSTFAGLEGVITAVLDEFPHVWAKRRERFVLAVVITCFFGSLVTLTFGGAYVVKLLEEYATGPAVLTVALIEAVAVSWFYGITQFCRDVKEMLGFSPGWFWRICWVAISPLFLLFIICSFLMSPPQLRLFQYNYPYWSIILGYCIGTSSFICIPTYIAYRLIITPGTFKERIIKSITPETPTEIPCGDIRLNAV
Sequence of D2R (P14416 whole entry): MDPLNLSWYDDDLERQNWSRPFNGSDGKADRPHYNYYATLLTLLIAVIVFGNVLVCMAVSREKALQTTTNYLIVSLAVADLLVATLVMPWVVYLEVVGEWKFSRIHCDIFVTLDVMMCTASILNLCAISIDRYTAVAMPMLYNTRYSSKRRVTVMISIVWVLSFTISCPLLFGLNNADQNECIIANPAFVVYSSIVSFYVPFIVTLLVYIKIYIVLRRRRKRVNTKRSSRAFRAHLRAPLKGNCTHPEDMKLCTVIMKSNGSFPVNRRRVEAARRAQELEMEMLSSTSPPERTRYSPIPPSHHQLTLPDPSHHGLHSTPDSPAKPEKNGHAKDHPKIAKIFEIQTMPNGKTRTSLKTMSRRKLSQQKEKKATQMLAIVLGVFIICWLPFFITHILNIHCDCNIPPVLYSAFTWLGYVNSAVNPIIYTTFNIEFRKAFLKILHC
Sequence of D3R (P35462 whole entry): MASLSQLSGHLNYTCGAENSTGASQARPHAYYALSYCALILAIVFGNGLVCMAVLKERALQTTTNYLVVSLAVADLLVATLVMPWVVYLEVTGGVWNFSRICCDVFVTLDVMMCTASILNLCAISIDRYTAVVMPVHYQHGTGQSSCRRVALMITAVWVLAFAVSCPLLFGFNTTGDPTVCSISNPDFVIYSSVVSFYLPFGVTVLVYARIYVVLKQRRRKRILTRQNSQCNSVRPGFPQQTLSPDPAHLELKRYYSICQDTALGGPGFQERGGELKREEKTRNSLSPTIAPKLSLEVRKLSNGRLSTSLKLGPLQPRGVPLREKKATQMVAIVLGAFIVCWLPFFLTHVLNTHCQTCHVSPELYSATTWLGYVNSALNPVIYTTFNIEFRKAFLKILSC
Sequence of D5R (P21918 whole entry): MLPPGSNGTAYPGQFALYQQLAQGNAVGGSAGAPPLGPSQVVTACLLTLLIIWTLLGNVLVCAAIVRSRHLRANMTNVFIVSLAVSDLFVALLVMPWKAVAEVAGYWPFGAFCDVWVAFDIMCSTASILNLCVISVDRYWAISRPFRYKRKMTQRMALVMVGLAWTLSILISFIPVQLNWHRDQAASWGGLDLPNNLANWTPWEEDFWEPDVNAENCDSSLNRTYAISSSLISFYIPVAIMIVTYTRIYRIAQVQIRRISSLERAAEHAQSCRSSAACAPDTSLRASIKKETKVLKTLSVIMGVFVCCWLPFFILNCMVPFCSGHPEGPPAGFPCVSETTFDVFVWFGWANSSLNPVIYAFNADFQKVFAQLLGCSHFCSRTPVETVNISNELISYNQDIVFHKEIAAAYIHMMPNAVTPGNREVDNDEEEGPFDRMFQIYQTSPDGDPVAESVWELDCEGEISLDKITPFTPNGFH
T2 sequence (P34969 1-445 isoform P34969-2): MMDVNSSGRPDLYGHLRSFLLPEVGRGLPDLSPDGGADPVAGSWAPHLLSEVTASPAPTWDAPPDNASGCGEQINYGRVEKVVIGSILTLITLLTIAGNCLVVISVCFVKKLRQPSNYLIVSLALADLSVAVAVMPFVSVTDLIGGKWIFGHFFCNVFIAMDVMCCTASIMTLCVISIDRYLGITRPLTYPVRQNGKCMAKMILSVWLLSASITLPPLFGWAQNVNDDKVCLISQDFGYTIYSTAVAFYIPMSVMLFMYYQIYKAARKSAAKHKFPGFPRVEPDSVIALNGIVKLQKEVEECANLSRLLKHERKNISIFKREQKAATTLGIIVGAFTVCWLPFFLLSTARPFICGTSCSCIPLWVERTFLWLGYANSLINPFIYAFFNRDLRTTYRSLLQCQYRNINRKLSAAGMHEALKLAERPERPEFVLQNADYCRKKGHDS
T5 sequence (P34969 whole entry): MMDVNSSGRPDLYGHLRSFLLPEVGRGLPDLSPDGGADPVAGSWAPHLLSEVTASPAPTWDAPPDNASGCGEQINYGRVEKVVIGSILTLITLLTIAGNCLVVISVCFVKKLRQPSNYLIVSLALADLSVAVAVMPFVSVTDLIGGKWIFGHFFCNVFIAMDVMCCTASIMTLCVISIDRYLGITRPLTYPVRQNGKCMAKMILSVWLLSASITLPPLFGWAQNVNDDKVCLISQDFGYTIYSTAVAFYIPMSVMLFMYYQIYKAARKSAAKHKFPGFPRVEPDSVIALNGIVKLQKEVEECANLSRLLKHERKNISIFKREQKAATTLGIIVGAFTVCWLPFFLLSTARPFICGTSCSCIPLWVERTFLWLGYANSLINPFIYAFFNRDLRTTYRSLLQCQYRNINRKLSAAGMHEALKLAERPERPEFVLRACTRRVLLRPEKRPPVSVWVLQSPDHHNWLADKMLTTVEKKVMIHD
Sequence of DAT (Q01959 whole entry, species assumed): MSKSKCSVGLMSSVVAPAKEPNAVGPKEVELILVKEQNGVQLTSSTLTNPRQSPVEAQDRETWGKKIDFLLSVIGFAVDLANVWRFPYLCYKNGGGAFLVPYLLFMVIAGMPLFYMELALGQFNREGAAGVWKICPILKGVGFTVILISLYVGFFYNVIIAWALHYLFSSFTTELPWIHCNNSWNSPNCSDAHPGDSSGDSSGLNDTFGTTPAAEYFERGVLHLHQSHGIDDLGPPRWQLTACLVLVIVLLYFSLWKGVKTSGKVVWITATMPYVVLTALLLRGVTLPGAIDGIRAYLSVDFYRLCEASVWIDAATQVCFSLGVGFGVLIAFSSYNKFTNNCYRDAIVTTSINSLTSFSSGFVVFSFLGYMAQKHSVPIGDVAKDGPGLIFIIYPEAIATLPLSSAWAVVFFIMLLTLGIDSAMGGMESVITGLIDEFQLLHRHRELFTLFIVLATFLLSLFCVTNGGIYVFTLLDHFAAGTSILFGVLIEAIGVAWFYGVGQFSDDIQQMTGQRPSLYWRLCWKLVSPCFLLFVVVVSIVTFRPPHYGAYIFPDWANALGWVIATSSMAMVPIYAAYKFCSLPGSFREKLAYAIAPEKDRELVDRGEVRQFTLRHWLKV
Sequence of D1R (P21728 whole entry): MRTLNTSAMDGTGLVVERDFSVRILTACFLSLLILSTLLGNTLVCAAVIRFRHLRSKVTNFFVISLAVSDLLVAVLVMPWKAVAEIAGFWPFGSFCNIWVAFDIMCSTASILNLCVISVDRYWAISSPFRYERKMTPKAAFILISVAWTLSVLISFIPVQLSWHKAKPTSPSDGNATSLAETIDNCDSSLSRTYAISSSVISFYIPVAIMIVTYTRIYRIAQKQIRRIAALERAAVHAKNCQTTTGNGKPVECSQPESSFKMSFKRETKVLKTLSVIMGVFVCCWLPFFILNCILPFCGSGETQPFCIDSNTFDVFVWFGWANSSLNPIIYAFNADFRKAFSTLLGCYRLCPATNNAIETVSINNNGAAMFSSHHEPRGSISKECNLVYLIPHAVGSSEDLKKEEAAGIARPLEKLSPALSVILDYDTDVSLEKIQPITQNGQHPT

With `CC1(CCN2CCc3ccccc3C2)Cc2cc(Cl)ccc2C1=O` (single isomer, unassigned; (-)) [Compound 2a, (−)-5-chloro-2-(2-(3,4-dihydroisoquinolin-2(1H)-yl)ethyl)-2-methyl-2,3-dihydro-1H-inden-1-one] the “Binding, D3: inhibition threshold class” value (D3R; 10 μM concentration) was “MT (Missed threshold of 50% inhibition at 10 μM concentration)”, the “Binding affinity constant pKi ± SEM, D4” value (D4R; [3H]N-Methylspiperone, mean ± SEM, min 3 assays in triplicate) was 6.34 ± 0.07 and the Ki (D4R; read-out: Binding affinity constant Ki, D4, [3H]N-Methylspiperone) was 457 nM. For the same molecule, the “cAMP Hill” value (h5-HT7A [1]) was 1.3± 0.2, the “cAMP pEC50” value (h5-HT7A [1]) was 6.9±0.3 and the “cAMP Emax %” value (h5-HT7A [1]; normalized to maximal serotonin effect) was 82.8 ± 2.6%. The EC50 (h5-HT7A [1]; read-out: cAMP EC50) was 126 nM, the “Binding, D5: inhibition threshold class” value (D5R; [12]) was “MT (Missed threshold of 50% inhibition at 10 μM concentration)” and the “Binding, DAT: inhibition threshold class” value (DAT) was “MT (Missed threshold of 50% inhibition at 10 μM concentration)”. The “Binding, D1: inhibition threshold class” value (D1R; [12]) was “MT (Missed threshold of 50% inhibition at 10 μM concentration)”, the “Binding, SERT: inhibition threshold class” value (SERT [2]) was “MT (Missed threshold of 50% inhibition at 10 μM concentration)” and the “Binding affinity constant pKi ± SEM, 5-HT1AR” value (5-HT1AR [3]; [13]) was 7.06±0.07. For the same molecule, the Ki (5-HT1AR [3]; read-out: Binding affinity constant Ki, 5-HT1AR) was 86.3 nM, the “Binding affinity constant pKi ± SEM, 5-HT2BR” value (5-HT2BR; [13]) was 6.48 ± 0.04 and the Ki (5-HT2BR; read-out: Binding affinity constant Ki, 5-HT2BR) was 329 nM. The “Selectivity for 5-HT7R over 5-HT1AR” value (5-HT7R [4]) was about 72 fold, the “Binding affinity constant pKi ± SEM, 5-HT7R” value (5-HT7R [4]; Table 1, [3H]LSD, mean ± SEM, min 3 assays in triplicate) was 8.94 ± 0.06 and the “5-HT7 Receptor Binding pKi” value (5-HT7R [4]; Table 3) was 8.7 ± 0.1. For the same molecule, the Ki (5-HT7R [4]; read-out: 5-HT7 Receptor Binding Ki, Table 3) was 2.4 nM, the Ki (5-HT7R [4]; read-out: Binding affinity constant Ki, 5-HT7R, Table 1, [3H]LSD) was 1.2 nM and the “Racemization of separated enantiomers” value [5] was “No racemization”. For the same molecule, the “Binding affinity constant pKi ± SEM, 5-HT2AR” value (5-HT2AR; [13]) was 6.08 ± 0.06, the Ki (5-HT2AR; read-out: Binding affinity constant Ki, 5-HT2AR) was 834 nM and the “Binding, D2: inhibition threshold class” value (D2R; 10 μM concentration) was “MT (Missed threshold of 50% inhibition at 10 μM concentration)”. The “Binding, 5-HT2CR: inhibition threshold class” value (5-HT2CR; 10 μM concentration) was “MT (Missed threshold of 50% inhibition at 10 μM concentration)”, the “Binding, NET: inhibition threshold class” value (NET) was “MT (Missed threshold of 50% inhibition at 10 μM concentration)” and the “β-arrestin Emax %” value (5-HT7R [6]; agonist mode, Tango) was 78.7 ± 5.7%. For the same molecule, the “β-arrestin Hill” value (5-HT7R [6]; agonist mode, Tango) was 1.2 ± 0.1, the “β-arrestin pEC50” value (5-HT7R [6]; agonist mode, Tango) was 8.4 ± 0.1 and the EC50 (5-HT7R [6]; read-out: β-arrestin EC50, agonist mode, Tango) was 3.98 nM. The “Times higher activity than 5-HT in the β-arrestin pathway” value (5-HT7R [6]; relative to 5-HT) was “over 31 times”.

In the case of `Cc1nn(C)c(C)c1-c1cccc2c1CC[C@H](N(C)C)C2` [AS-19], the Ki (5-HT7R [7]) is listed as 0.6 nM and the Ki (5-HT1AR [8]) is listed as 89.7 nM.

In the case of `O=C1c2ccc(Cl)cc2CC1CCN1CCc2ccccc2C1` (stereo not drawn) [Compound 1c, 5-chloro-2-(2-(3,4-dihydroisoquinolin-2(1H)-yl)ethyl)-2,3-dihydro-1H-inden-1-one], the “Binding, SERT: inhibition threshold class” value (SERT [9]) is given as “MT (Missed threshold of 50% inhibition at 10 μM concentration)” and the “Racemization of separated enantiomers” value [5] is given as “racemizes readily; also recorded: quickly reverted to the racemic mixture in a matter of hours”.

For `CC1(CCN2CCc3ccccc3C2)Cc2cc(Cl)ccc2C1=O` (stereo not drawn) [Compound 2, 5-chloro-2-(2-(3,4-dihydroisoquinolin-2(1H)-yl)ethyl)-2-methyl-2,3-dihydro-1H-inden-1-one], the Ki (D3R) was 185 nM, the Ki (D4R; Binding affinity constant Ki, D4, [3H]N-Methylspiperone) was 1220 nM and the inhibition at 10 µM (D5R) was under 50%. For the same molecule, the inhibition at 10 µM (DAT; read-out: Binding, DAT: inhibition threshold class) was under 50%, the inhibition at 10 µM (D1R) was under 50% and the inhibition at 10 µM (SERT [2]; read-out: Binding, SERT: inhibition threshold class) was under 50%. The Ki (5-HT1AR [3]; [14]) was 1720 nM, the Ki (5-HT2BR; Binding affinity constant Ki, 5-HT2BR) was 174 nM and the “Fold higher affinity at the 5-HT7R than clozapine” value (5-HT7R [4]) was 2 fold. For the same molecule, the “Fold lower affinity at the 5-HT7R than AS 19” value (5-HT7R [4]) was “about 4 fold”, the Ki (5-HT7R [4]) was 2.24 nM and the Ki (5-HT2AR; Binding affinity constant Ki, 5-HT2AR) was 904 nM. For the same molecule, the Ki (D2R) was 1230 nM, the Ki (5-HT2CR; Binding affinity constant Ki, 5-HT2CR, [3H]Mesulergine) was 1740 nM and the inhibition at 10 µM (NET; read-out: Binding, NET: inhibition threshold class) was under 50%.

Work on `CCOC(=O)C1(CCN2CCc3ccccc3C2)Cc2cc(Cl)ccc2C1=O` (stereo not drawn) [Compound 3, ethyl 5-chloro-2-(2-(3,4-dihydroisoquinolin-2(1H)-yl)ethyl)-1-oxo-2,3-dihydro-1H-indene-2-carboxylate] yielded a Ki (D3R) of 134 nM, an inhibition at 10 µM (D4R; read-out: Binding, D4: inhibition threshold class) of under 50% and an inhibition at 10 µM (D5R) of under 50%. The “Binding, DAT: inhibition threshold class” value (DAT) was “MT (Missed threshold of 50% inhibition at 10 μM concentration)”, the inhibition at 10 µM (D1R) was under 50% and the “Binding, SERT: inhibition threshold class” value (SERT [2]) was “MT (Missed threshold of 50% inhibition at 10 μM concentration)”. The Ki (5-HT1AR [3]; [14]) was 52 nM, the Ki (5-HT7R [4]) was 3.39 nM and the Ki (D2R) was 747 nM. For the same molecule, the Ki (5-HT2CR) was 885 nM and the “Binding, NET: inhibition threshold class” value (NET) was “MT (Missed threshold of 50% inhibition at 10 μM concentration)”.

In the case of `NCCc1c[nH]c2ccc(O)cc12` [Compound 5-HT, Serotonin, reference compound], the “cAMP Hill” value (h5-HT7A [1]) is reported as 1.0±0.1 and the “β-arrestin Hill” value (5-HT7R [6]; agonist mode, Tango) is reported as 3.4±0.4.

In the case of `Clc1ccc(-c2n[nH]c3c2CCNCC3)cc1` [Compound 7, 3-(4-chlorophenyl)-1,4,5,6,7,8-hexahydropyrazolo[3,4-d]azepine], the “cAMP Emax %” value (h5-HT7A [10]) is listed as 94.7%, the “cAMP pEC50” value (h5-HT7A [10]) is listed as 5.1±0.1 and the EC50 (h5-HT7A [10]; read-out: cAMP EC50) is listed as 7790 nM. For the same molecule, the Ki (5-HT1AR [8]) was over 10000 nM, the “β-arrestin Emax %” value (5-HT7R [11]) was 62.7% and the “β-arrestin pEC50” value (5-HT7R [11]) was 6.8±0.2.
